Laboratory results from ChEMBL document CHEMBL4706664, “Rational drug design of 6-substituted 4-anilino-2-phenylpyrimidines for exploration of novel ABCG2 binding site” (Eur J Med Chem, 2021).

Key:
[1] = Cytotoxicity against ABCG2 overexpressing MDCK-II cells assessed as reduction in cell viability measured after 72 hrs by MTT assay; format: ADME, cell-based, Canis lupus familiaris; settings: dog
Procedure, shortened: (§1)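 MTT cell viability. Compound dilution series prepared in culture medium at 3.16 µM to 1 mM (dilution stock; added 20 µL to 180 µL cells). Seeding per well: MDCK II and MDCK II BCRP 2000, A2780 and A2780/ADR 8000, H69AR 20,000. Incubated 72 h, 37 °C, 5% CO2. MTT 5 mg/mL added for 60 min, formazan dissolved in DMSO, absorbance 570 nm (690 nm background). Medium = 100%, 10% DMSO = 0% viability. GI50 by four-parameter logistic fit. Mean ± SEM of at least three independent experiments.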

[2] = molecular target: ATP-dependent translocase ABCB1 (Homo sapiens, UniProt P08183); experiment: Inhibition of ABCB1 (unknown origin) expressed in human A2780 ADR cells assessed as reduction in calcein AM efflux preincubated for 30 mins followed by calcein AM addition and measured at 60 secs interval for 1 hr by fluorescence assay; format: cell-based
Procedure, shortened: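 Calcein AM accumulation in A2780/ADR cells (30,000/well, Krebs-HEPES buffer pH 7.4). Cells preincubated with compound 30 min at 37 °C, 5% CO2. Then 20 µL of 3.125 µM calcein AM added. Fluorescence (ex 485/em 520 nm) read every 60 s for 1 h. […] Screening at 10 µM.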

ABCB1 [3] = molecular target: ABCB1 (Homo sapiens, UniProt P08183); experiment: Inhibition of ABCB1 (unknown origin) expressed in human A2780 ADR cells assessed as reduction in calcein AM efflux at 10 uM preincubated for 30 mins followed by calcein AM addition and measured at 60 secs interval for 1 hr by fluorescence assay relative to control; format: cell-based; settings: A2780 ADR cells expressing ABCB1, probe calcein AM, time 90 min
Procedure, shortened: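 Calcein AM accumulation in A2780/ADR cells (30,000/well, Krebs-HEPES buffer pH 7.4). Cells preincubated with compound 30 min at 37 °C, 5% CO2. Screening at 10 µM.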

ABCG2 [4] = experiment: Therapeutic index, ratio of GI50 for cytotoxicity against ABCG2 overexpressing MDCK-II cells to IC50 for inhibition of ABCG2 (unknown origin) expressed in MDCK-II cells; settings: dog
[5] = Cytotoxicity against wild-type MDCK-II cells assessed as reduction in cell viability measured after 72 hrs by MTT assay; format: cell-based, Canis lupus familiaris; settings: dog; procedure, shortened: as §1
ABCG2 [6] = molecular target: T1, ABCG2 (Homo sapiens, UniProt Q9UNQ0); experiment: Inhibition of ABCG2 (unknown origin) expressed in MDCK-II cells assessed as reduction in pheophorbide A efflux measured after 2 hrs by flow cytometry relative to Ko143; format: cell-based; settings: MDCK-II cells expressing ABCG2, probe pheophorbide A, read-out: Imax
T1 sequence (Q9UNQ0 whole entry): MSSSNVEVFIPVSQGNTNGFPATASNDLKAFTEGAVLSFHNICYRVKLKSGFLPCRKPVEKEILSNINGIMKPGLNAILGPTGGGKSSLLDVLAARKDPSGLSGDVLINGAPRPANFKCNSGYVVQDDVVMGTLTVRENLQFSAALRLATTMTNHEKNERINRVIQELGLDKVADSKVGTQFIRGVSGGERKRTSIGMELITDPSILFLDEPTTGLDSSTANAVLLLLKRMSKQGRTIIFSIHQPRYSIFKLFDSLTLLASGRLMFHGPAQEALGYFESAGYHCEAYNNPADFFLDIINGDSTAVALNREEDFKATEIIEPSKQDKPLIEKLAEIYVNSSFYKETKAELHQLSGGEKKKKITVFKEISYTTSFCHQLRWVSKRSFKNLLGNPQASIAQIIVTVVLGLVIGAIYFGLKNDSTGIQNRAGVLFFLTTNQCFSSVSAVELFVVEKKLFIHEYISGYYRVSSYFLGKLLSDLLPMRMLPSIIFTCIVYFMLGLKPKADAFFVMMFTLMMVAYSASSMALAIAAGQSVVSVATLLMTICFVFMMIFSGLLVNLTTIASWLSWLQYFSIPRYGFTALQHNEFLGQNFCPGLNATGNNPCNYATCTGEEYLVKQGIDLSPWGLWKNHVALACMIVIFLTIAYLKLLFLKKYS
Procedure, shortened: (§2)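 Pheophorbide A accumulation in MDCK II BCRP cells, about 45,000 cells/well in Krebs-HEPES buffer pH 7.4. Compound dilutions were prepared at 0.316–100 µM, and 20 µL of 5 µM pheophorbide A was added. Incubated 2 h at 37 °C, 5% CO2. Fluorescence read by flow cytometry (ex 488 nm, em 695/50 nm). IC50 and Imax are mean ± SEM of at least three independent experiments.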

[7] = molecular target: T2, Broad substrate specificity ATP-binding cassette transporter ABCG2 (Homo sapiens, UniProt Q9UNQ0); experiment: Inhibition of ABCG2 (unknown origin) expressed in MDCK-II cells assessed as reduction in pheophorbide A efflux measured after 2 hrs by flow cytometry; format: cell-based; procedure, shortened: as §2
T2 sequence (Q9UNQ0 whole entry): T1 sequence (Q9UNQ0 whole entry)

ABCC1 = ABCC1 (Homo sapiens, UniProt P33527); experiment: Inhibition of ABCC1 (unknown origin) expressed in human NCI-H69AR cells assessed as reduction in calcein AM efflux at 10 uM preincubated for 30 mins followed by calcein AM addition and measured at 60 secs interval for 1 hr by fluorescence assay relative to control; format: cell-based; settings: NCI-H69AR cells expressing ABCC1, probe calcein AM, time 90 min
[8] = Cytotoxicity against human A2780 cells assessed as reduction in cell viability measured after 72 hrs by MTT assay
[9] = Cytotoxicity against ABCB1 over expressing human A2780 ADR cells assessed as reduction in cell viability measured after 72 hrs by MTT assay; format: ADME, cell-based; settings: ABCB1 overexpressing A2780 ADR cells; procedure, shortened: as §1
[10] = Cytotoxicity against ABCC1 over expressing human NCI-H69AR cells assessed as reduction in cell viability measured after 72 hrs by MTT assay; format: ADME, cell-based; settings: ABCC1 overexpressing NCI-H69AR cells; procedure, shortened: as §1
[11] = Cytotoxicity against ABCB1 over expressing human A2780 cells assessed as reduction in cell viability measured after 72 hrs by MTT assay; format: ADME, cell-based; settings: in the assay text read “human A2780 cells” for “ABCB1 over expressing human A2780 cells”; procedure, shortened: as §1
ABCB1 [12] = experiment: Therapeutic index, ratio of GI50 for cytotoxicity against ABCB1 over expressing human A2780 ADR cells to IC50 for inhibition of ABCB1 (unknown origin) expressed in human A2780 ADR cells; settings: ABCB1 overexpressing A2780 ADR cells

Sequence of ABCC1 (P33527 whole entry): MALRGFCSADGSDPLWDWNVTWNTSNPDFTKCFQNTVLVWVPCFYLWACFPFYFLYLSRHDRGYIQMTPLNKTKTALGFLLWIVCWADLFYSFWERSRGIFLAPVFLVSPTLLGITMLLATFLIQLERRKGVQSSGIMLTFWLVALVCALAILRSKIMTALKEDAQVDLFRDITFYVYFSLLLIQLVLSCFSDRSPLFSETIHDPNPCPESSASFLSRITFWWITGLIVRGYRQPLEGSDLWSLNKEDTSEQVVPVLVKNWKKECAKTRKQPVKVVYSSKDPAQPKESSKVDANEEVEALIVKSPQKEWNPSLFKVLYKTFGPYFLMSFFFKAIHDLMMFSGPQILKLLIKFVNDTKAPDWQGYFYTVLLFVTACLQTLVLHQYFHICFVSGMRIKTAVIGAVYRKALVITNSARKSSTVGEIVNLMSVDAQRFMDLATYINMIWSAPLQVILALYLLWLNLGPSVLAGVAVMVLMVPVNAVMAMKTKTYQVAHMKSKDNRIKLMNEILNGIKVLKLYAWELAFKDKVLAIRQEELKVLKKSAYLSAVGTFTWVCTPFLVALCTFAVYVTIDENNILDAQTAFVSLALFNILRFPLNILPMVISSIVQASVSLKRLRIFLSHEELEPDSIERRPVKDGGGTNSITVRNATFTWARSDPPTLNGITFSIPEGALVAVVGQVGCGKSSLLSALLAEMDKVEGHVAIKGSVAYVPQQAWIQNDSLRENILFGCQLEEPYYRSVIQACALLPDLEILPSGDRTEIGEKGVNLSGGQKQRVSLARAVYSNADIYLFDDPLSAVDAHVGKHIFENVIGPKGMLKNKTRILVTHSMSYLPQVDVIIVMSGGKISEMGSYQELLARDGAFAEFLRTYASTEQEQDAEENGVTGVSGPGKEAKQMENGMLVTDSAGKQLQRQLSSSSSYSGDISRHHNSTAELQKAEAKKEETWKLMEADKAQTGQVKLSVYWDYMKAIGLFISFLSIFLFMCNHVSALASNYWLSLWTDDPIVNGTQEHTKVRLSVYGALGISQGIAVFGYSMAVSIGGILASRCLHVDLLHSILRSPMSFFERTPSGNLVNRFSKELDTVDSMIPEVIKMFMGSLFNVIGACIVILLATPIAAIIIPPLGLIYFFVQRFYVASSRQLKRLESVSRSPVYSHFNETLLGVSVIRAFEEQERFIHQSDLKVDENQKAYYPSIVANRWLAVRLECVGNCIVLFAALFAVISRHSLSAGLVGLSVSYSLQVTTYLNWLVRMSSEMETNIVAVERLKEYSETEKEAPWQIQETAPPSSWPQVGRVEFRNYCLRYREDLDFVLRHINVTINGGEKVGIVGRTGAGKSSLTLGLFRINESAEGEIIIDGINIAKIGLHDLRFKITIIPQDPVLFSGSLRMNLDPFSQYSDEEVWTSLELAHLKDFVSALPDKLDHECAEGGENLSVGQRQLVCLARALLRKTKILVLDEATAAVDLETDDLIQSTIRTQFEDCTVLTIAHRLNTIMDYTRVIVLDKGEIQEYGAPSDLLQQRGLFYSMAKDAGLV
Sequence of ABCB1 (Homo sapiens, UniProt P08183) (P08183 whole entry): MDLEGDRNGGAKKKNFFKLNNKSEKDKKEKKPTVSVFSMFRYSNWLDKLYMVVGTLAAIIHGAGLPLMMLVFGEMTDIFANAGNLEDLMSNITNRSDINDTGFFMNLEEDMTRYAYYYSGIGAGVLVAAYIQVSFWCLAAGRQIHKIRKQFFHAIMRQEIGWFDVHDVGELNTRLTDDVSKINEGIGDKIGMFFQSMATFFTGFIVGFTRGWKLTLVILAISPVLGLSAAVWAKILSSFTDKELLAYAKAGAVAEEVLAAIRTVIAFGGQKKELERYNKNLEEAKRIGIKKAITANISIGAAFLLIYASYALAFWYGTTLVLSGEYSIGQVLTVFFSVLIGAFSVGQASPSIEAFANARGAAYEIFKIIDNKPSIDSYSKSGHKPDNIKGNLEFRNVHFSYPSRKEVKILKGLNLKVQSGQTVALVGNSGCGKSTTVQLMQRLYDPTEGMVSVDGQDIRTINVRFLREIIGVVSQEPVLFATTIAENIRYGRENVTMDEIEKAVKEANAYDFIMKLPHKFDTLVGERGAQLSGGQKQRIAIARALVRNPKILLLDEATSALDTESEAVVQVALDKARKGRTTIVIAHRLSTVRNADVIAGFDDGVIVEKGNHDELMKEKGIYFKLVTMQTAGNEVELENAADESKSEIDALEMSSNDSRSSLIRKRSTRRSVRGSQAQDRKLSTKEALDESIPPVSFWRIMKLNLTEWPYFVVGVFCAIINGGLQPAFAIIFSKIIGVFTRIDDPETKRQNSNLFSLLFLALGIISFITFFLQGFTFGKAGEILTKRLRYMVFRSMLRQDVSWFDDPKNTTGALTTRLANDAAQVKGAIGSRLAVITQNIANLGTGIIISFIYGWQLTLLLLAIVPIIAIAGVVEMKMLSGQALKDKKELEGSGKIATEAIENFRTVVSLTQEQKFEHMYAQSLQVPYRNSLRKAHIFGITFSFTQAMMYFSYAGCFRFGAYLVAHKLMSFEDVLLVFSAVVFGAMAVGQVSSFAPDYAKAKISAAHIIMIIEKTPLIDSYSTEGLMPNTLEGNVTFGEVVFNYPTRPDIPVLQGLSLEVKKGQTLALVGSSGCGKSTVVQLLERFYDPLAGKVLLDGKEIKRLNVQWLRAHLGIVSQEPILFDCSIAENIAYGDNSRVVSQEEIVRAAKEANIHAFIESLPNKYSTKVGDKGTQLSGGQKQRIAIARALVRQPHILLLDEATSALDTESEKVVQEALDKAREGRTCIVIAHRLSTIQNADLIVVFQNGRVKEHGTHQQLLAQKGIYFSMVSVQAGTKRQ
Sequence of ATP-dependent translocase ABCB1 (P08183 whole entry): as above

Compound | GI50 at 72 h [1] | IC50 ([2]; read-out: IC50) | inhibition at 1 h, 10 µM (ABCB1 [3]) | selectivity ratio (ABCG2 [4]) | GI50 at 72 h [5] | Emax at 2 h (ABCG2 [6]) | IC50 [7] | inhibition at 1 h, 10 µM (ABCC1) | IC50 ([2]; a2780 adr) | GI50 at 72 h [8] | GI50 at 72 h [9] | GI50 at 72 h [10] | GI50 at 72 h [11] | selectivity ratio (ABCB1 [12])
N#Cc1ccc(Nc2cc(NCc3cccnc3)nc(-c3ccccc3)n2)cc1 | 5.54 µM | 5.41 µM | > 20% | 14.9 | 7.47 µM | 91% | 0.373 µM | > 20% |  |  |  |  |  | 
N#Cc1ccc(Nc2cc(Nc3ccc(C#N)cc3)nc(-c3ccccc3)n2)cc1 | 7.78 µM | 6.75 µM | > 20% | 58.7 | 7.09 µM | 60% | 0.133 µM |  |  |  |  |  |  | 
CCCCNc1cc(Nc2ccc(C#N)cc2)nc(-c2ccccc2)n1 | 6.08 µM | 6.62 µM | > 20% | 12.2 | 8.32 µM | 73% | 0.5 µM |  |  |  |  |  |  | 
N#Cc1ccc(Nc2cc(-c3ccccc3)nc(-c3ccccc3)n2)cc1 | 21.9 µM |  |  | 4.96 | 25.1 µM | 100% | 4.41 µM |  | Not Active |  |  |  |  | 
CCCNc1cc(Nc2ccc(C#N)cc2)nc(-c2ccccc2)n1 | 6.56 µM | 5.9 µM | > 20% |  | 8.34 µM | 89% | 0.293 µM | > 20% |  | 15.1 µM | 12.3 µM | 23 µM |  | 
N#Cc1ccc(Nc2cc(NCc3ccccc3)nc(-c3ccccc3)n2)cc1 | 10.7 µM | 4.47 µM | > 20% | 38 | 4.19 µM | 99% | 0.283 µM |  |  |  |  |  |  | 
N#Cc1ccc(Nc2ccnc(-c3ccccc3)n2)cc1 |  |  |  |  |  |  | 0.189 µM |  |  |  |  |  |  | 
N#Cc1ccc(Nc2cc(Nc3ccccc3)nc(-c3ccccc3)n2)cc1 | 4.05 µM | 5.38 µM | > 20% | 24 | 4.95 µM | 84% | 0.169 µM |  |  |  |  |  |  | 
CC(C)Nc1cc(Nc2ccc(C#N)cc2)nc(-c2ccccc2)n1 | 5.06 µM | 6.42 µM | > 20% |  | 5.58 µM | 101% | 0.763 µM | > 20% |  | 13.3 µM | 8.09 µM | 21.4 µM |  | 
CCc1c2c(nc3ccc(O)cc13)-c1cc3c(c(=O)n1C2)COC(=O)[C@]3(O)CC [7-ETHYL-10-HYDROXYCAMPTOTHECIN] |  |  |  |  | 0.139 µM |  |  |  |  |  |  |  |  | 
CNc1cc(Nc2ccc(C#N)cc2)nc(-c2ccccc2)n1 | 25 µM | 25.9 µM | > 20% | 180 | 34.1 µM | 68% | 0.141 µM |  |  |  |  |  |  | 
N#Cc1ccc(Nc2cc(Nc3cccc(O)c3)nc(-c3ccccc3)n2)cc1 | 5.12 µM | 3.52 µM | > 20% |  | 5.24 µM | 66% | 0.608 µM | > 20% |  |  | 5.91 µM | 11 µM | 3.55 µM | 
N#Cc1ccc(Nc2cc(NCc3ccncc3)nc(-c3ccccc3)n2)cc1 | 10 µM | 4.26 µM | > 20% | 23.1 | 10.7 µM | 78% | 0.435 µM |  |  |  |  |  |  | 
N#Cc1ccc(Nc2cc(NCc3ccccn3)nc(-c3ccccc3)n2)cc1 | 8.56 µM | 3.4 µM | > 20% | 40.8 | 9.44 µM | 88% | 0.21 µM |  |  |  |  |  |  | 
Cc1cc(Nc2ccc(C#N)cc2)nc(-c2ccccc2)n1 |  |  |  |  |  | 87% | 0.189 µM |  |  |  |  |  |  | 
N#Cc1ccc(Nc2cc(Nc3ccc(O)cc3)nc(-c3ccccc3)n2)cc1 | 5.15 µM | 4.54 µM | > 20% |  | 5.3 µM | 76% | 0.387 µM | > 20% |  |  | 9.21 µM | 13.7 µM | 8.02 µM | 
N#Cc1ccc(Nc2cc(Nc3ccccc3O)nc(-c3ccccc3)n2)cc1 | 4.61 µM | 2.98 µM | > 20% | 20.7 | 4.23 µM | 86% | 0.223 µM |  |  |  | 9.96 µM |  | 9.07 µM | 3.34
N#Cc1ccc(Nc2cc(NCCCCc3ccccc3)nc(-c3ccccc3)n2)cc1 | 9.48 µM |  |  | 65 | 10.6 µM | 61% | 0.147 µM |  | Not Active |  |  |  |  | 
N#Cc1ccc(Nc2cc(NCCCc3ccccc3)nc(-c3ccccc3)n2)cc1 | 3.64 µM |  |  | 38.4 | 5.03 µM | 61% | 0.096 µM |  | Not Active |  |  |  |  | 
